Tests used:
A549 = assay: Cytotoxicity against human A549 cells assessed as cell viability after 48 hrs; format: functional, cell-based; conditions: A549, 48 h
Outline: (§1)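 Cells from ATCC grown in MEM with Earle's salts, L-glutamine, 10% FBS, vitamins, essential amino acids, sodium pyruvate, penicillin/streptomycin, 37 °C, 5% CO2. Exponentially growing cells seeded at 5 × 10^3 per well, adhered 16 h, then exposed 48 h to increasing concentrations from DMSO stocks (final DMSO 0.5% v/v). Resazurin fluorescence read (ex 530/em 590 nm), blank-subtracted, expressed as survival versus control wells. IC50 given as mean ± standard deviation, three experiments in triplicate.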

[1] = Cytotoxicity against human WS1 cells assessed as cell viability after 48 hrs; format: cell-based; conditions: WS1, 48 h; outline: as §1
DLD-1 = assay: Cytotoxicity against human DLD1 cells assessed as cell viability after 48 hrs; format: functional, cell-based; conditions: DLD-1, 48 h; outline: as §1

## C=C(C)[C@@H]1CC[C@]2(CO)CC[C@]3(C)[C@H](CC[C@@H]4[C@@]5(C)CC[C@H](O[C@@H]6OC[C@@H](O)[C@H](O)[C@H]6O)C(C)(C)[C@@H]5CC[C@]43C)[C@@H]12
A549
  IC50: > 75 µM
[1]
  IC50: > 75 µM
DLD-1
  IC50: > 75 µM

## CC1(C)CC[C@]23CC[C@]4(C)[C@H](CC[C@@H]5[C@@]6(C)CC[C@H](O[C@@H]7O[C@H](CO)[C@@H](O)[C@H](O)[C@H]7O)C(C)(C)[C@@H]6CC[C@]54C)[C@H]2[C@@H]1OC3
A549
  IC50: 31 µM
[1]
  IC50: 40 µM
DLD-1
  IC50: 40 µM

## C=C(C)[C@@H]1CC[C@]2(C(=O)O)CC[C@]3(C)[C@H](CC[C@@H]4[C@@]5(C)CC[C@H](O[C@H]6O[C@H](CO)[C@@H](O)[C@H](O)[C@@H]6O)C(C)(C)[C@@H]5CC[C@]43C)[C@@H]12
A549
  IC50: 34 µM
[1]
  IC50: 13 µM
DLD-1
  IC50: 15 µM

## CC1(C)CC[C@]23CC[C@]4(C)[C@H](CC[C@@H]5[C@@]6(C)CC[C@H](O[C@H]7O[C@H](CO)[C@@H](O)[C@H](O)[C@@H]7O)C(C)(C)[C@@H]6CC[C@]54C)[C@H]2[C@@H]1OC3
A549
  IC50: > 75 µM
[1]
  IC50: > 75 µM
DLD-1
  IC50: > 75 µM

## C=C(C)[C@@H]1CC[C@]2(CO)CC[C@]3(C)[C@H](CC[C@@H]4[C@@]5(C)CC[C@H](O[C@@H]6O[C@H](CO)[C@@H](O)[C@H](O)[C@H]6O)C(C)(C)[C@@H]5CC[C@]43C)[C@@H]12
A549
  IC50: > 75 µM
[1]
  IC50: > 75 µM
DLD-1
  IC50: > 75 µM

## C=C(C)[C@@H]1CC[C@]2(CO)CC[C@]3(C)[C@H](CC[C@@H]4[C@@]5(C)CC[C@H](O[C@@H]6O[C@H](CO)[C@H](O)[C@H](O)[C@H]6O)C(C)(C)[C@@H]5CC[C@]43C)[C@@H]12
A549
  IC50: > 75 µM
[1]
  IC50: > 75 µM
DLD-1
  IC50: > 75 µM

## CC1(C)CC[C@]23CC[C@]4(C)[C@H](CC[C@@H]5[C@@]6(C)CC[C@H](O[C@@H]7OC[C@@H](O)[C@H](O)[C@H]7O)C(C)(C)[C@@H]6CC[C@]54C)[C@H]2[C@@H]1OC3
A549
  IC50: > 75 µM
[1]
  IC50: > 75 µM
DLD-1
  IC50: > 75 µM

## CC1(C)CC[C@]23CC[C@]4(C)[C@H](CC[C@@H]5[C@@]6(C)CC[C@H](O[C@@H]7OC[C@@H](O)[C@H](O)[C@H]7O)C(C)(C)[C@@H]6CC[C@]54C)[C@H]2[C@@H]1OC3=O
A549
  IC50: > 75 µM
[1]
  IC50: > 75 µM
DLD-1
  IC50: > 75 µM

## C[C@@H]1O[C@H](O[C@H]2CC[C@]3(C)[C@H]4CC[C@@H]5[C@H]6[C@@H]7OC[C@@]6(CCC7(C)C)CC[C@@]5(C)[C@]4(C)CC[C@H]3C2(C)C)[C@@H](O)[C@@H](O)[C@@H]1O
A549
  IC50: > 75 µM
[1]
  IC50: > 75 µM
DLD-1
  IC50: > 75 µM

## CC1(C)CC[C@]23CC[C@]4(C)[C@H](CC[C@@H]5[C@@]6(C)CC[C@H](O[C@@H]7O[C@H](CO)[C@H](O)[C@H](O)[C@H]7O)C(C)(C)[C@@H]6CC[C@]54C)[C@H]2[C@@H]1OC3
A549
  IC50: 30 µM
[1]
  IC50: 30 µM
DLD-1
  IC50: 40 µM

## CC1(C)CC[C@]23CC[C@]4(C)[C@H](CC[C@@H]5[C@@]6(C)CC[C@H](O)C(C)(C)[C@@H]6CC[C@]54C)[C@H]2[C@H]1OC3 [ALLOBETULIN]
A549
  IC50: > 75 µM
[1]
  IC50: > 75 µM
DLD-1
  IC50: > 75 µM

## CC1(C)CC[C@]23CC[C@]4(C)[C@H](CC[C@@H]5[C@@]6(C)CC[C@H](O[C@@H]7O[C@H](CO)[C@@H](O)[C@H](O)[C@H]7O)C(C)(C)[C@@H]6CC[C@]54C)[C@H]2[C@@H]1OC3=O
A549
  IC50: > 75 µM
[1]
  IC50: > 75 µM
DLD-1
  IC50: > 75 µM

## C=C(C)[C@@H]1CC[C@]2(CO)CC[C@]3(C)[C@H](CC[C@@H]4[C@@]5(C)CC[C@H](O[C@H]6O[C@H](CO)[C@@H](O)[C@H](O)[C@@H]6O)C(C)(C)[C@@H]5CC[C@]43C)[C@@H]12
A549
  IC50: 7.3 µM
[1]
  IC50: 5.1 µM
DLD-1
  IC50: 10.1 µM

## CC1(C)CC[C@]23CC[C@]4(C)[C@H](CC[C@@H]5[C@@]6(C)CC[C@H](O[C@H]7OC[C@H](O)[C@H](O)[C@H]7O)C(C)(C)[C@@H]6CC[C@]54C)[C@H]2[C@@H]1OC3
A549
  IC50: > 75 µM
[1]
  IC50: > 75 µM
DLD-1
  IC50: > 75 µM

## CC1(C)CC[C@]23CC[C@]4(C)[C@H](CC[C@@H]5[C@@]6(C)CC[C@H](O)C(C)(C)[C@@H]6CC[C@]54C)[C@H]2[C@H]1OC3=O
A549
  IC50: > 75 µM
[1]
  IC50: > 75 µM
DLD-1
  IC50: > 75 µM

## CC1(C)CC[C@]23CC[C@]4(C)[C@H](CC[C@@H]5[C@@]6(C)CC[C@H](O[C@H]7OC[C@H](O)[C@H](O)[C@H]7O)C(C)(C)[C@@H]6CC[C@]54C)[C@H]2[C@@H]1OC3=O
A549
  IC50: > 75 µM
[1]
  IC50: > 75 µM
DLD-1
  IC50: > 75 µM

## C=C(C)[C@@H]1CC[C@]2(C(=O)O)CC[C@]3(C)[C@H](CC[C@@H]4[C@@]5(C)CC[C@H](O[C@@H]6O[C@H](CO)[C@H](O)[C@H](O)[C@H]6O)C(C)(C)[C@@H]5CC[C@]43C)[C@@H]12
A549
  IC50: > 75 µM
[1]
  IC50: > 75 µM
DLD-1
  IC50: > 75 µM

## C[C@@H]1O[C@H](O[C@H]2CC[C@]3(C)[C@H]4CC[C@@H]5[C@H]6[C@@H]7OC(=O)[C@@]6(CCC7(C)C)CC[C@@]5(C)[C@]4(C)CC[C@H]3C2(C)C)[C@@H](O)[C@@H](O)[C@@H]1O
A549
  IC50: > 75 µM
[1]
  IC50: > 75 µM
DLD-1
  IC50: > 75 µM

## CC1(C)CC[C@]23CC[C@]4(C)[C@H](CC[C@@H]5[C@@]6(C)CC[C@H](O[C@H]7O[C@H](CO)[C@@H](O)[C@H](O)[C@@H]7O)C(C)(C)[C@@H]6CC[C@]54C)[C@H]2[C@@H]1OC3=O
A549
  IC50: > 75 µM
[1]
  IC50: > 75 µM
DLD-1
  IC50: > 75 µM

## C=C(C)[C@@H]1CC[C@]2(C(=O)O)CC[C@]3(C)[C@H](CC[C@@H]4[C@@]5(C)CC[C@H](O[C@@H]6OC[C@@H](O)[C@H](O)[C@H]6O)C(C)(C)[C@@H]5CC[C@]43C)[C@@H]12
A549
  IC50: 15 µM
[1]
  IC50: 20 µM
DLD-1
  IC50: 18 µM

## C=C(C)[C@@H]1CC[C@]2(C(=O)O)CC[C@]3(C)[C@H](CC[C@@H]4[C@@]5(C)CC[C@H](O[C@@H]6O[C@H](CO)[C@@H](O)[C@H](O)[C@H]6O)C(C)(C)[C@@H]5CC[C@]43C)[C@@H]12
A549
  IC50: > 75 µM

## C=C(C)[C@@H]1CC[C@]2(C(=O)O)CC[C@]3(C)[C@H](CC[C@@H]4[C@@]5(C)CC[C@H](OC(C)=O)C(C)(C)[C@@H]5CC[C@]43C)[C@@H]12
A549
  IC50: 18 µM
[1]
  IC50: 57 µM
DLD-1
  IC50: 20 µM

## CC1(C)CC[C@]23CC[C@]4(C)[C@H](CC[C@@H]5[C@@]6(C)CC[C@H](O[C@@H]7O[C@H](CO)[C@H](O)[C@H](O)[C@H]7O)C(C)(C)[C@@H]6CC[C@]54C)[C@H]2[C@@H]1OC3=O
A549
  IC50: > 75 µM
[1]
  IC50: > 75 µM
DLD-1
  IC50: > 75 µM
